For 17 compounds, EC50, SI and CC50 results are on record in ChEMBL document CHEMBL1129345, “Synthesis and potent anti-HIV-1 activity of novel 6-benzyluracil analogues of 1-[(2-hydroxyethoxy)methyl]-6-(phenylthio)thymine” (1996).

SMILES strings stand for the structures.

The test system of one assay is Human immunodeficiency virus 1. Briefly: Effective dose of compound required to inhibit 50% of HIV-1 antigen production in MT-4 cultures. Format: functional. As to conditions: read-out: ED50 (the source's name). The method in brief: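 MT-4 cells were infected with HIV-1 HTLV-IIIB (0.005 MOI) for 2 h and washed. They were then added 1:10 to uninfected MT-4 cells preincubated with compound for 2 h in RPMI 1640 with 10% heat-inactivated FCS. Cultures were kept with compound for 6 days, and supernatant HIV-1 antigen was measured by ELISA. ED50 (50% antigen reduction) is the mean of three independent determinations.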
With `CCc1c(Cc2ccccc2)n([C@@H]2CC[C@@H](CO)O2)c(=O)[nH]c1=O`, the EC50 worked out at 0.5 µM.

As to `CCc1c(Cc2ccccc2)n([C@H]2CC[C@@H](CO)O2)c(=O)[nH]c1=O`, the EC50 is 37 µM.

Consider `CCSCn1c(Cc2ccccc2)c(CC)c(=O)[nH]c1=O`, for which the EC50 was found to be 0.04 µM.

Take `CCOCn1c(Cc2cc(C)cc(C)c2)c(CC)c(=O)[nH]c1=O`: the EC50 was 0.004 µM.

On to `CCSCn1c(Cc2cc(C)cc(C)c2)c(CC)c(=O)[nH]c1=O`, for which the EC50 was found to be 0.004 µM.

Regarding `CCc1c(Cc2ccccc2)n(C(C)OC)c(=O)[nH]c1=O` (stereo not drawn), the EC50 was greater than 100 µM.

On to `CCSCn1c(Cc2ccccc2)c(C(C)C)c(=O)[nH]c1=O`, for which the EC50 was determined as 0.006 µM.

Turning to `CSCn1c(Cc2ccccc2)c(C(C)C)c(=O)[nH]c1=O`, the EC50 came to 0.02 µM.

For the compound `CCOCn1c(Cc2ccccc2)c(CC)c(=O)[nH]c1=O`, the EC50 came to 0.041 µM.

For the compound `CCc1c(Cc2cc(C)cc(C)c2)n(CSC)c(=O)[nH]c1=O`, the EC50 amounted to 0.05 µM.

On to `CCOC(C)n1c(Cc2ccccc2)c(CC)c(=O)[nH]c1=O` (stereo not drawn), for which the EC50 was greater than 100 µM.

Turning to `CCc1c(Cc2ccccc2)n(C(C)OCCO)c(=O)[nH]c1=O` (stereo not drawn), the EC50 is greater than 100 µM.

As for `CCc1c(Cc2cc(C)cc(C)c2)n(C(C)OC)c(=O)[nH]c1=O` (stereo not drawn), the EC50 is 2 µM.

On to `CCc1c(Cc2ccccc2)n(CSC)c(=O)[nH]c1=O`, for which the EC50 was found to be 0.002 µM.

In the case of `CCOC(CC)n1c(Cc2cc(C)cc(C)c2)c(CC)c(=O)[nH]c1=O` (stereo not drawn), the EC50 amounted to 15 µM.

`CCOCn1c(Cc2ccccc2)c(C(C)C)c(=O)[nH]c1=O` [EMIVIRINE]: the EC50 came out at 0.005 µM.

`Cc1cn([C@H]2C[C@H](N=[N+]=[N-])[C@@H](CO)O2)c(=O)[nH]c1=O` [ZIDOVUDINE]: the EC50 came out at 0.04 µM.

A further assay deals with MT4. The assay is described as follows: Selectivity index is the ratio between CD50 and ED50. Format: functional.
Details: not given
The method, boiled down:
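Selectivity index computed as CD50 (MTT proliferation assay in uninfected MT-4 cells) divided by ED50 (HIV-1 antigen ELISA in HTLV-IIIB-infected MT-4 cultures, 6 days). Both values are means of three independent determinations.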
For the compound `CCc1c(Cc2ccccc2)n([C@@H]2CC[C@@H](CO)O2)c(=O)[nH]c1=O`, the SI amounted to 2.

For `CCc1c(Cc2ccccc2)n([C@H]2CC[C@@H](CO)O2)c(=O)[nH]c1=O`, the SI came out at 1.4.

`CCSCn1c(Cc2ccccc2)c(CC)c(=O)[nH]c1=O`: the SI was found to be 925.

Turning to `CCOCn1c(Cc2cc(C)cc(C)c2)c(CC)c(=O)[nH]c1=O`, the SI came to 25000.

With `CCSCn1c(Cc2cc(C)cc(C)c2)c(CC)c(=O)[nH]c1=O`, the SI is listed as 17000.

In the case of `CCSCn1c(Cc2ccccc2)c(C(C)C)c(=O)[nH]c1=O`, the SI came out at 6200.

On to `CSCn1c(Cc2ccccc2)c(C(C)C)c(=O)[nH]c1=O`, for which the SI amounted to 1850.

On to `CCc1c(Cc2cc(C)cc(C)c2)n(CSC)c(=O)[nH]c1=O`, for which the SI is recorded as 1040.

For `CCc1c(Cc2cc(C)cc(C)c2)n(C(C)OC)c(=O)[nH]c1=O` (stereo not drawn), the SI turned out to be 50.

On to `CCc1c(Cc2ccccc2)n(CSC)c(=O)[nH]c1=O`, for which the SI was 16000.

As to `CCOC(CC)n1c(Cc2cc(C)cc(C)c2)c(CC)c(=O)[nH]c1=O` (stereo not drawn), the SI worked out at 8.7.

As for `CCOCn1c(Cc2ccccc2)c(C(C)C)c(=O)[nH]c1=O` [EMIVIRINE], the SI was 28000.

For `Cc1cn([C@H]2C[C@H](N=[N+]=[N-])[C@@H](CO)O2)c(=O)[nH]c1=O` [ZIDOVUDINE], the SI is on record as 1300.

The next assay relates to MT4. Briefly: Cytotoxic dose required to reduce the proliferation of normal uninfected MT-4 cells. The class given is functional. As to conditions: Homo sapiens, read-out: CD50 (the source's name). The method in brief:
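Proliferation of uninfected MT-4 cells measured by MTT assay over a range of compound concentrations. A 30% inhibition of growth versus control cultures was counted as significant. CD50 is the concentration giving 50% reduction in proliferation, reported as the mean of three independent determinations.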
Take `CCc1c(Cc2ccccc2)n([C@@H]2CC[C@@H](CO)O2)c(=O)[nH]c1=O`: the CC50 worked out at 1 µM.

Consider `CCc1c(Cc2ccccc2)n([C@H]2CC[C@@H](CO)O2)c(=O)[nH]c1=O`, for which the CC50 was found to be 52 µM.

Consider `CCSCn1c(Cc2ccccc2)c(CC)c(=O)[nH]c1=O`, for which the CC50 turned out to be 37 µM.

With `CCOCn1c(Cc2cc(C)cc(C)c2)c(CC)c(=O)[nH]c1=O`, the CC50 is 100 µM.

Turning to `CCSCn1c(Cc2cc(C)cc(C)c2)c(CC)c(=O)[nH]c1=O`, the CC50 amounted to 68 µM.

`CCSCn1c(Cc2ccccc2)c(C(C)C)c(=O)[nH]c1=O`: the CC50 came to 37 µM.

With `CSCn1c(Cc2ccccc2)c(C(C)C)c(=O)[nH]c1=O`, the CC50 stood at 37 µM.

In the case of `CCc1c(Cc2cc(C)cc(C)c2)n(CSC)c(=O)[nH]c1=O`, the CC50 is 52 µM.

For the compound `CCc1c(Cc2cc(C)cc(C)c2)n(C(C)OC)c(=O)[nH]c1=O` (stereo not drawn), the CC50 came to 100 µM.

On to `CCc1c(Cc2ccccc2)n(CSC)c(=O)[nH]c1=O`, for which the CC50 was determined as 32 µM.

As to `CCOC(CC)n1c(Cc2cc(C)cc(C)c2)c(CC)c(=O)[nH]c1=O` (stereo not drawn), the CC50 is 130 µM.

`CCOCn1c(Cc2ccccc2)c(C(C)C)c(=O)[nH]c1=O` [EMIVIRINE]: the CC50 came out at 141 µM.

For `Cc1cn([C@H]2C[C@H](N=[N+]=[N-])[C@@H](CO)O2)c(=O)[nH]c1=O` [ZIDOVUDINE], the CC50 worked out at 52 µM.
